The values below come from ChEMBL document CHEMBL5247578, “Effective synthesis of benzimidazoles-imidazo[1,2-a]pyrazine conjugates: A comparative study of mono-and bis-benzimidazoles for antitumor activity” (Eur J Med Chem, 2019).

The test system of data set [1] is OVCAR-5. The data set is described as follows: Growth inhibition against human OVCAR-5 cells incubated for 48 hrs by sulforhodamine B assay. The class given is functional.
Another data set deals with NCI-H522. Nature of the data set: Antiproliferative activity against human NCI-H522 cells assessed as cell growth at 0.0001 M incubated for 48 hrs by SRB assay relative to control. The format is functional. The conditions noted are these: read-out: Activity.
A further data set deals with OVCAR-4. Nature of the data set: Growth inhibition against human OVCAR-4 cells incubated for 48 hrs by sulforhodamine B assay. The class given is functional.
The next data set deals with 786-0. Nature of the data set: Growth inhibition against human 786-0 cells assessed as total growth inhibitory concentration incubated for 48 hrs by sulforhodamine B assay. The class given is functional.
The test system of data set [2] is NCI/ADR-RES. The data set is described as follows: Growth inhibition against human NCI/ADR-RES cells assessed as total growth inhibitory concentration incubated for 48 hrs by sulforhodamine B assay. The format is functional. A general note: The SRB assay estimates cell density from bound dye.
The test system of data set [3] is RXF 393. The data set is described as follows: Growth inhibition against human RXF 393 cells assessed as total growth inhibitory concentration incubated for 48 hrs by sulforhodamine B assay. The format is functional.
A further data set concerns the target Albumin (Bos taurus, UniProt P02769). Nature of the data set: Binding affinity to bovine serum albumin assessed as fluorescence quenching by fluorescence spectroscopic method relative to control. The conditions noted are these: cattle.
In data set [4] the test system is LOX IMVI. The data set is described as follows: Antiproliferative activity against human LOX IMVI cells assessed as cell growth at 0.0001 M incubated for 48 hrs by SRB assay relative to control. The format is functional. The conditions noted are these: read-out: Activity.
A further data set has as its system UO-31. The data set is described as follows: Antiproliferative activity against human UO-31 cells assessed as cell growth at 0.0001 M incubated for 48 hrs by SRB assay relative to control. The format is functional. The note with it: read-out: Activity.
The test system of data set [5] is Calf thymus DNA. The data set is described as follows: Binding affinity to calf thymus DNA assessed as gibbs free energy change at temperature of 308 K by Van't Hoff plot analysis. The conditions noted are these: Bos taurus. The format is nucleic-acid assay.
A further data set relates to UACC-257. The data set is described as follows: Antiproliferative activity against human UACC-257 cells assessed as cell growth inhibition by measuring lethal concentration incubated for 48 hrs by sulforhodamine B assay. The class given is functional. The note with it: read-out: LC50 (the source's name). The essentials: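 NCI-60 five-dose screen (10^-4 to 10^-8 M, 10-fold dilutions; DMSO stocks). Cells in RPMI 1640 with 5% FBS and 2 mM L-glutamine, preincubated 24 h, then exposed 48 h at 37 °C, 5% CO2. Fixed with cold TCA, stained with 0.4% SRB, absorbance read at 515 nm. Time-zero plates used as reference. LC50 taken from [(Ti-Tz)/Tz]×100 […].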

The next data set deals with Malme-3M. Nature of the data set: Growth inhibition against human Malme-3M cells assessed as total growth inhibitory concentration incubated for 48 hrs by sulforhodamine B assay. The class given is functional.
Data set [6] relates to Calf thymus DNA. The data set is described as follows: Binding affinity to calf thymus DNA assessed as quenching constant at temperature of 308 K by fluorescence spectroscopic method. The format is nucleic-acid assay. The conditions noted are these: Bos taurus.
For data set [7], the system named is LOX IMVI. The data set is described as follows: Antiproliferative activity against human LOX IMVI cells assessed as cell growth inhibition by measuring lethal concentration incubated for 48 hrs by sulforhodamine B assay. The conditions noted are these: read-out: LC50 (the source's name). The format is functional.
The subject of another data set is U-251. Nature of the data set: Antiproliferative activity against human U-251 cells assessed as cell growth at 0.0001 M incubated for 48 hrs by SRB assay relative to control. The class given is functional. The conditions noted are these: read-out: Activity.
Data set [8] deals with LOX IMVI. The data set is described as follows: Growth inhibition against human LOX IMVI cells assessed as total growth inhibitory concentration incubated for 48 hrs by sulforhodamine B assay. The format is functional.
Another data set relates to EKVX. The data set is described as follows: Growth inhibition against human EKVX cells assessed as total growth inhibitory concentration incubated for 48 hrs by sulforhodamine B assay. The format is functional.
The subject of another data set is SK-OV-3. Nature of the data set: Growth inhibition against human SK-OV-3 cells assessed as total growth inhibitory concentration incubated for 48 hrs by sulforhodamine B assay. The class given is functional.
For data set [9], the system named is Calf thymus DNA. Nature of the data set: Binding affinity to calf thymus DNA assessed as quenching constant at temperature of 318 K by fluorescence spectroscopic method. The format is nucleic-acid assay. The note with it: Bos taurus.
Data set [10] relates to Calf thymus DNA. The data set is described as follows: Binding affinity to calf thymus DNA assessed as change in enthalpy at temperature of 298 K by Van't Hoff plot analysis. The class given is nucleic-acid assay. The conditions noted are these: Bos taurus.
For the next data set, the system named is HCT-116. The data set is described as follows: Antiproliferative activity against human HCT-116 cells assessed as cell growth inhibition by measuring lethal concentration incubated for 48 hrs by sulforhodamine B assay. The class given is functional. The note with it: read-out: LC50 (the source's name).
Data set [11] relates to RXF 393. The data set is described as follows: Antiproliferative activity against human RXF 393 cells assessed as cell growth inhibition by measuring lethal concentration incubated for 48 hrs by sulforhodamine B assay. The class given is functional. The conditions noted are these: read-out: LC50 (the source's name).
A further data set has as its system HCT-15. Nature of the data set: Growth inhibition against human HCT-15 cells assessed as total growth inhibitory concentration incubated for 48 hrs by sulforhodamine B assay. The format is functional.
A further data set relates to MDA-MB-231. Nature of the data set: Antiproliferative activity against human MDA-MB-231 cells assessed as cell growth inhibition by measuring lethal concentration incubated for 48 hrs by sulforhodamine B assay. The conditions noted are these: read-out: LC50 (the source's name). The format is functional.
For data set [12], the system named is K562. Nature of the data set: Antiproliferative activity against human K562 cells assessed as cell growth at 0.00001 M incubated for 48 hrs by SRB assay relative to control. The class given is functional. The note with it: read-out: Activity.
Another data set relates to NCI-H226. Nature of the data set: Growth inhibition against human NCI-H226 cells assessed as total growth inhibitory concentration incubated for 48 hrs by sulforhodamine B assay. The class given is functional.
A further data set deals with T47D. The data set is described as follows: Growth inhibition against human T47D cells assessed as total growth inhibitory concentration incubated for 48 hrs by sulforhodamine B assay. The format is functional.
Another data set concerns SW-620. Nature of the data set: Antiproliferative activity against human SW620 cells assessed as cell growth at 0.00001 M incubated for 48 hrs by SRB assay relative to control. The format is functional. The note with it: read-out: Activity.
Another data set relates to MOLT-4. Nature of the data set: Antiproliferative activity against human MOLT-4 cells assessed as cell growth at 0.00001 M incubated for 48 hrs by SRB assay relative to control. The class given is functional. The note with it: read-out: Activity.
A further data set relates to SK-MEL-28. The data set is described as follows: Growth inhibition against human SK-MEL-28 cells assessed as total growth inhibitory concentration incubated for 48 hrs by sulforhodamine B assay. The format is functional.
Data set [13] relates to K562. The data set is described as follows: Antiproliferative activity against human K562 cells assessed as cell growth inhibition by measuring lethal concentration incubated for 48 hrs by sulforhodamine B assay. The format is functional. The note with it: read-out: LC50 (the source's name).
A further data set relates to M14. Nature of the data set: Growth inhibition against human M14 cells assessed as total growth inhibitory concentration incubated for 48 hrs by sulforhodamine B assay. The format is functional.
Data set [14] has as its system NCI/ADR-RES. Nature of the data set: Antiproliferative activity against human NCI/ADR-RES cells assessed as cell growth at 0.0001 M incubated for 48 hrs by SRB assay relative to control. The format is functional. The note with it: read-out: Activity.
Data set [15] relates to Calf thymus DNA. Nature of the data set: Binding affinity to calf thymus DNA assessed as change in entropy at temperature of 298 K by Van't Hoff plot analysis. The conditions noted are these: Bos taurus. The format is nucleic-acid assay.
For the next data set, the system named is COLO 205. The data set is described as follows: Antiproliferative activity against human COLO 205 cells assessed as cell growth inhibition by measuring lethal concentration incubated for 48 hrs by sulforhodamine B assay. The note with it: read-out: LC50 (the source's name). The format is functional.
The subject of the next data set is HOP-62. Nature of the data set: Growth inhibition against human HOP-62 cells assessed as total growth inhibitory concentration incubated for 48 hrs by sulforhodamine B assay. The class given is functional.
Data set [16] deals with K562. Nature of the data set: Antiproliferative activity against human K562 cells assessed as cell growth at 0.0000001 M incubated for 48 hrs by SRB assay relative to control. The format is functional. The note with it: dose 100 nM, read-out: Activity.
Data set [17] deals with Calf thymus DNA. Nature of the data set: Binding affinity to calf thymus DNA assessed as fluorescence quenching intensity at 5 uM at temperature of 308 K by fluorescence spectroscopic method relative to control. The format is nucleic-acid assay. The note with it: Bos taurus.
Data set [18] has as its system OVCAR-5. The data set is described as follows: Growth inhibition against human OVCAR-5 cells assessed as total growth inhibitory concentration incubated for 48 hrs by sulforhodamine B assay. The class given is functional.
In data set [19] the test system is Calf thymus DNA. The data set is described as follows: Binding affinity to calf thymus DNA assessed as binding constant at temperature of 318 K by Stern-Volmer quenching plot based fluorescence spectroscopic method. The format is nucleic-acid assay. The note with it: Bos taurus.
In another data set the test system is UACC-62. The data set is described as follows: Growth inhibition against human UACC-62 cells assessed as total growth inhibitory concentration incubated for 48 hrs by sulforhodamine B assay. The format is functional.

Some results are limits rather than exact numbers.

Albumin, sequence (P02769 whole entry): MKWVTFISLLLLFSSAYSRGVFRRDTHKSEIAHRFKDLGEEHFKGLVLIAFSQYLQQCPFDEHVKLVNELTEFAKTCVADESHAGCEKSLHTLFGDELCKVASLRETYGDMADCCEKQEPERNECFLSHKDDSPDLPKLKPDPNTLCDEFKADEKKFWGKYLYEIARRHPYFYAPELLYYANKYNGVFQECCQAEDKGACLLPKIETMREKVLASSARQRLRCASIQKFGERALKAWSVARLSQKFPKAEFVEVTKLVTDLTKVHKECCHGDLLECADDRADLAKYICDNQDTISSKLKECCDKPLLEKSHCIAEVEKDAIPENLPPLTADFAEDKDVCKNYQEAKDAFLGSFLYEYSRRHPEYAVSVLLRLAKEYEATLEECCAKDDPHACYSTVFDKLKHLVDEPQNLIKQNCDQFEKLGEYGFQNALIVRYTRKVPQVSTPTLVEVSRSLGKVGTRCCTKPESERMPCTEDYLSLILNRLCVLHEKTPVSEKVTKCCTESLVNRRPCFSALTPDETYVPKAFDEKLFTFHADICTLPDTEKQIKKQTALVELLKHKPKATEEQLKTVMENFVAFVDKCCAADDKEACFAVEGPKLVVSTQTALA

On to `c1ccc(Cn2cnc3ccc(-c4nc(-c5ccc6c(c5)ncn6C5CCCCC5)cn5ccnc45)cc32)cc1`, for which the values for the GI50 in the data set on OVCAR-5 [1] and in the data set on OVCAR-4 were 2.64 µM and 3.06 µM, respectively. Also, the growth at 100 µM with NCI-H522 was -42%. Further, the TGI – broadly, the concentration giving total growth inhibition – is greater than 100 µM in the data set on 786-0, 5.43 µM in the data set on NCI/ADR-RES [2] and 2.75 µM in the data set on RXF 393 [3]. Also, the Activity on Albumin turned out to be 75%.
As to `COc1ccc(-c2cn3ccnc3c(-c3ccc4ncn(C5CCCCC5)c4c3)n2)cc1`, the growth at 100 µM in the data set on LOX IMVI [4] came to 19%; in the data set on UO-31 it was 26%; with U-251, 6%; with NCI/ADR-RES [14], 3%. The deltaG with Calf thymus DNA [5] is -5.85 kcal/mol. In addition, the CC50 with UACC-257, in the data set on LOX IMVI [7], with HCT-116, in the data set on RXF 393 [11], in the data set with MDA-MB-231 and with K562 [13] was greater than 100 µM in each case. Also, the CC50 with COLO 205 was greater than 100 µM. The TGI with Malme-3M was greater than 100 µM; in the data set with LOX IMVI [8], greater than 100 µM; in the data set on EKVX it was greater than 100 µM; in the data set with SK-OV-3, 7.64 µM; in the data set with HCT-15, greater than 100 µM; in the data set with NCI-H226, greater than 100 µM. Moreover, the total growth inhibition concentration (TGI) in the data set on T47D was 4.5 µM; with SK-MEL-28 it was greater than 100 µM; in the data set on M14 it was greater than 100 µM; in the data set with HOP-62, greater than 100 µM; in the data set with OVCAR-5 [18], greater than 100 µM; in the data set with UACC-62, greater than 100 µM. The Kq in the data set with Calf thymus DNA [6] was 1.68 10^12/M/s; in the data set on Calf thymus DNA [9], 0.73 10^12/M/s. For the same molecule, in the data set on Calf thymus DNA [10], the deltaH was -69.3 kcal/mol. In addition, the growth at 10 µM in the data set on K562 [12] was determined as 8%; with SW-620 it was 29%; with MOLT-4, 13%. In addition, in the data set on Calf thymus DNA [15], the deltaS was -206 cal/mol/K. For the same molecule, the growth at 0.1 µM in the data set with K562 [16] stood at 92%. The Activity in the data set on Calf thymus DNA [17] turned out to be 65%. In addition, the Kb in the data set with Calf thymus DNA [19] is 0.02 10^4/M.
